Xi reactivation: activators of X-chromosome reactivation in mouse fibroblasts; XiGFP mouse fibroblasts, % GFP-positive cells imaging, 3 d; cells co-treated with 5-aza-dC sensitizer; scaled so ellipticine positive control = 100%; activation, % at 7.58 µM; 360,000 compounds, 0.055% hits;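 active = mean normalized replicate activation at least 10% and every replicate at or above 10%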;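 also: 0% = median of on-plate neutral control wells and 100% = ellipticine 6 µM median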
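material = 68-5-11 XiGFP fibroblast line | medium = DMEM plus 5-aza-dC sensitizer | schedule = 3 days compound exposure | benchmarks = positive control ellipticine, 6 µM final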
E-sel inducer: induces E-selectin expression in human endothelial cells; HUVEC E-selectin immunofluorescence imaging; normalized: neutral wells 0, TNF-alpha wells 100; activation, % at 7.58 µM; 260,000 compounds, 0.37% hits; AID 686992;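 active = mean E-selectin-positive cell signal at least 10% of the positive control, reached in at least 60% of replicates, without over 20% cell loss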
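material = human umbilical vein endothelial cells (HUVEC), E-selectin induction | quantity = 3,000 cells/well | medium = EGM-2 growth medium on 0.1% gelatin-coated wells | technique = immunofluorescence imaging | read-out basis = % PE-positive cells | control set = TNF-alpha positive control, DMSO neutral control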
* = called active by the depositor; · = no result given; ! = not active in a repeat. This is one part of a sample in which hits are shown more often than they occur.

SMILES | Xi reactivation | E-sel inducer
CN1C(=O)c2cc(NS(C)(=O)=O)ccc2OC[C@@H]2O[C@H](CC(=O)NCc3ccc(-c4ccccc4)cc3)CC[C@@H]21 | 0 | 65*
O=C(CCCCCN1C(=O)c2cccc3cccc(c23)C1=O)NCCCO | 0 | 0
C[C@H](CO)N1C[C@H](C)[C@H](CN(C)C(=O)CCC(F)(F)F)OCCCC[C@H](C)Oc2ccc(NC(=O)CCCN(C)C)cc2C1=O | 0 | 0
CCCC#Cc1cnc2c(c1)C(=O)N([C@@H](C)CO)C[C@@H](C)[C@H](CN(C)C(=O)c1cccc(F)c1)O2 | 0 | 0
C[C@@H]1CN([C@@H](C)CO)C(=O)c2cc(NC(=O)Nc3ccc4c(c3)OCO4)ccc2O[C@@H]1CN(C)S(=O)(=O)c1ccccc1 | 0 | -3
C[C@H](CO)N1C[C@H](C)[C@@H](CN(C)C)Oc2ccc(NC(=O)CCCCCC(=O)Nc3ccccc3N)cc2C1=O | 0 | -1
Cc1cc(C(=O)CN2C(=O)C(=O)N(Cc3ccco3)C2=O)c(C)n1CCc1ccccc1 | 0 | ·
C[C@@H]1CN([C@@H](C)CO)C(=O)c2cccc(NC(=O)CCCCCC(=O)Nc3ccccc3N)c2O[C@H]1CN(C)S(=O)(=O)c1cn(C)cn1 | -1 | 105*
C[C@H]1CN([C@@H](C)CO)C(=O)c2cccc(NC(=O)Nc3ccc4c(c3)OCO4)c2O[C@H]1CN(C)S(=O)(=O)c1cn(C)cn1 | 0 | 0
Cc1ccc(C)c(S(=O)(=O)N2CCCCC2CCNC(=O)C(=O)NCc2ccccn2)c1 (stereo not drawn) | 0 | -1
COc1ccc2c(c1)c(/C=N/Nc1nc3ccccc3[nH]1)c(C)n2C | 17* | 0
O=C(c1ccccc1F)N1CC[C@@H]2[C@@H](CO)Nc3ccc(C#Cc4ccc(F)cc4)cc3[C@@H]21 | 0 | 1
C[C@H](NC(=O)C[C@H]1CC[C@H]2[C@H](COc3ccc(NS(=O)(=O)c4ccc(Cl)cc4)cc3C(=O)N2C)O1)c1ccccc1 | 0 | 128*
COc1ccc(S(=O)(=O)Nc2ccc3c(c2)C(=O)N([C@@H](C)CO)C[C@H](C)[C@@H](CN(C)Cc2ccncc2)OCCCC[C@@H](C)O3)cc1 | 0 | 0
C[C@@H]1CN([C@@H](C)CO)C(=O)c2cc(N(C)C)ccc2O[C@H]1CN(C)C(=O)Nc1cccc2ccccc12 | -1 | -8
O=S(=O)(Nc1cc(Sc2cccc3cccnc23)c(O)c2ccccc12)c1ccccc1 | 53* | ·
NC(=NC(=O)c1cccc(C(F)(F)F)c1)c1ccc(C(F)(F)F)cn1 | 22* | ·
CCCCc1c(O)nc2ccccn2c1=O | 0 | 0
C[C@@H]1CN([C@H](C)CO)C(=O)c2cc(NS(=O)(=O)c3cn(C)cn3)ccc2O[C@@H]1CN(C)C(=O)Nc1ccc2c(c1)OCO2 | 0 | 62*
CC(C)C(=O)Nc1ccc2c(c1)C(=O)N(C)[C@@H]1CC[C@H](CC(=O)NCc3ccc(F)cc3)O[C@@H]1CO2 | 0 | 0
CC(C)NC(=O)Nc1cccc2c1O[C@H](CN(C)Cc1ccc(Cl)c(Cl)c1)[C@@H](C)CN([C@@H](C)CO)C2=O | 0 | 53*
C[C@@H]1CN([C@@H](C)CO)C(=O)c2cc(NS(=O)(=O)c3cccs3)ccc2O[C@H]1CN(C)S(C)(=O)=O | 0 | 4
COc1ccc(NC(=O)N(C)C[C@H]2Oc3c(NS(C)(=O)=O)cccc3C(=O)N([C@@H](C)CO)C[C@@H]2C)cc1 | 0 | ·
C/C=C/c1ccc([C@H]2[C@H](CO)N3C(=O)CN(C(=O)Nc4ccc(F)cc4)C[C@@H]23)cc1 | 0 | 0
C[C@@H]1CN([C@@H](C)CO)C(=O)Cc2cc(NC(=O)Nc3ccc(F)cc3)ccc2O[C@H]1CN(C)Cc1ccc(C(=O)O)cc1 | 0 | 55*
SMILES | Xi reactivation | E-sel inducer
CCC(=O)N[C@H]1CC[C@H](CC(=O)OC)O[C@@H]1CO | 0 | 0
Cc1ccc(C(OCC(O)CN2CCCCC2)c2ccccc2)cc1 (stereo not drawn) | 0 | 0
COc1ccc(NC(=O)c2cc(S(=O)(=O)N3CCCCC3)c[nH]2)cc1 | 0 | 111*
COC(=O)[C@@]1(Cc2ccc(F)cc2)[C@H]2c3cc(C(=O)N(C)C)n(Cc4ccc(C)o4)c3C[C@H]2CN1C(=O)c1ccccc1 | 0 | 86*
C[C@H](CO)N1C[C@H](C)[C@H](CN(C)CC2CC2)Oc2ccc(NC(=O)Cn3cnnn3)cc2CC1=O | 0 | 0
C[C@@H]1CN([C@H](C)CO)C(=O)c2cc(C#Cc3ccncc3)cnc2O[C@H]1CN(C)CC1CCOCC1 | 0 | 0
Cc1cc2cc(CNC(=O)c3ccc(S(=O)(=O)N4CCCCC4)cc3)ccc2n1C | 0 | 82*
CCCNC(=O)C[C@@H]1C[C@@H]2c3cc(NC(=O)C4CCOCC4)ccc3O[C@@H]2[C@@H](CO)O1 | 0 | 0
